Measurements gathered from unrelated publications.
≈ marks a conversion by molar mass, not a printed value.
Organism: Bacillus subtilis

| Structure (SMILES) | effect on | technique | strain | tested at | time | measurement | value |
| --- | --- | --- | --- | --- | --- | --- | --- |
| O=C(O)CN1C(=O)/C(=C/c2ccc(-c3ccc(N(c4ccccc4)c4ccccc4)cc3)cc2)NC1=S | microbial killing | broth dilution | ATCC6633 | – | – | MBC | 3.9 µg/mL (≈ 7.71 µM) |
| CO[C@H]1O[C@H](COC(c2ccccc2)(c2ccccc2)c2ccccc2)[C@@H](OC(=O)c2ccc(C(C)(C)C)cc2)[C@H](OC(=O)c2ccc(C(C)(C)C)cc2)[C@H]1OC(=O)c1ccc(C(C)(C)C)cc1 | microbial killing | broth dilution | – | – | – | MBC | 16 µg/mL (≈ 17.4 µM) |
| O=C(O)CN1C(=O)/C(=C/c2ccc(-c3ccc(N(c4ccccc4)c4ccccc4)cc3)c3ccccc23)NC1=S | microbial killing | broth dilution | ATCC6633 | – | – | MBC | > 1000 µg/mL |
| CC[C@H]1OC(=O)[C@H](C)[C@@H](O[C@H]2C[C@@](C)(OC)[C@@H](O)[C@H](C)O2)[C@H](C)[C@@H](O[C@@H]2O[C@H](C)C[C@H](N(C)C)[C@H]2O)[C@](C)(O)C[C@@H](C)/C(=N\OCOCCOC)[C@H](C)[C@@H](O)[C@]1(C)O | microbial growth | disc diffusion | ATCC6633 | 20000 µg/mL | 24 h | inhibition zone | 23 mm |
| O=C(N[C@H](CO)[C@H](O)c1ccc([N+](=O)[O-])cc1)C(Cl)Cl | microbial growth | disc diffusion | – | 50 µg/disc | – | inhibition zone | 21 mm |
| O=C(O)CN1C(=O)/C(=C/c2ccc(-c3ccc(N(c4ccccc4)c4ccccc4)cc3)cc2)SC1=S | microbial killing | broth dilution | ATCC6633 | – | – | MBC | 1.95 µg/mL (≈ 3.73 µM) |
| N#CC(=Cc1ccccc1O)C1=NC(=O)C(=Cc2cn(-c3ccccc3)nc2-c2ccccc2)S1 | microbial killing | broth dilution | – | – | – | MBC | 0.5 µg/mL (≈ 1.05 µM) |
| O=C(O)CN1C(=O)/C(=C/c2c3ccccc3c(-c3ccc(N(c4ccccc4)c4ccccc4)cc3)c3ccccc23)NC1=S | microbial killing | broth dilution | ATCC6633 | – | – | MBC | > 1000 µg/mL |
| N#CC(=Cc1ccc([N+](=O)[O-])cc1)C1=NC(=O)C(=Cc2cn(-c3ccccc3)nc2-c2ccccc2)S1 | microbial growth | well diffusion | – | 100000 µg/mL | – | inhibition zone | 23 mm |
| O=C(O)c1cn(C2CC2)c2cc(N3CCNCC3)c(F)cc2c1=O | microbial growth | – | 6633 | 1000 µg/mL | – | inhibition zone | 29 mm |
| Cc1ccc(-c2nn(-c3ccccc3)cc2C=C(C#N)C2=NC(=O)CS2)cc1 | microbial growth | well diffusion | – | 100000 µg/mL | – | inhibition zone | 21 mm |
| CC1(C)S[C@@H]2[C@H](NC(=O)[C@H](N)c3ccccc3)C(=O)N2[C@H]1C(=O)O | microbial growth | agar dilution | ATCC6633 | 26.93 µM | – | inhibition | 100% |
| Cc1c(NC(=O)CC2=NC(=O)CS2)c(=O)n(-c2ccccc2)n1C | microbial growth | well diffusion | – | 100000 µg/mL | – | inhibition zone | 26 mm |
| Cc1cc(N)c2ccccc2[n+]1CCCCCCCCCC[n+]1c(C)cc(N)c2ccccc21 | microbial growth | disc diffusion | – | 50 µg/disc | – | inhibition zone | 11 mm |
